Screening results deposited in PubChem by several laboratories.
The full list was thinned out, with hits kept by preference.
A1 inh: inhibitors of the anti-apoptotic protein A1, read as caspase activation; actives 0.066% (n = 330,000); MEF A1-2A-BIM cells, Caspase-Glo 3/7 luminescence, 3 h; percent of clofoctol response, vehicle zero; caspase activation, % (concentration not given with the values);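 active means over half of replicate activation scores above 10%, or exactly half above 10 with the replicate mean above 10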
UPR XBP1 act: adaptive UPR (XBP1) activation | actives 0.33% (n = 330,000) | CHO-XBP1 luciferase reporter, IRE1-XBP1 UPR activation, luminescence; percent of tunicamycin response, DMSO as zero | AID 463104 | activation, % at 20 µM;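 active means versus positive control, 20 µM dose yields 30% or more activation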;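 further: 100% = tunicamycin at 10 µg/mL and 0% = DMSO only wells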
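incubation = overnight seeding at 37 °C, 6 h compound treatment at 37 °C | assay system = CHO-XBP1 cells stably carrying IRE1-XBP1-driven luciferase reporter | input = 1000 cells per well | detection = luciferase luminescence | dosing = single point, 20 µM final compound, 1% DMSO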
CHOP UPR activ: activators of apoptotic arm of unfolded protein response (CHOP). AID 449763. activation, % at 10 µM. CHO-CHOP luciferase reporter, UPR activation, luminescence; percent of tunicamycin response over DMSO baseline. actives 0.34% (n = 330,000);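 active means at 10 µM dose, activation of 40% or more, normalized to positive control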;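 further: 100% = tunicamycin at 10 µg/mL and 0% = DMSO alone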
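Material: CHO-CHOP cells, stable luciferase reporter of PERK-eIF2a-CHOP signalling; quantity: 500 reporter cells seeded per well; buffer or medium: F12 medium containing 10% fetal bovine serum; compound: one dose, 10 µM in 0.5% DMSO; incubation: 6 h compound treatment, 37 °C; measured by: Steady-Glo luciferase luminescence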
CHOP inh: CHOP inhibition in unfolded protein response; CHO-K1 CHOP-promoter luciferase, tunicamycin-induced, 15-18 h; inhibition, % at 10 µM; actives 3.8% (n = 220,000); AID 2732;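 active means compounds that reduced the stress-induced luciferase reporter signal by more than about 70% of percent inhibition, limit read from the data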;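 further: 0% = tunicamycin plus vehicle and 100% = wells without tunicamycin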
CHOP confirm: confirmation of CHOP induction inhibitors; shares compounds with CHOP inh; CHO-CHOP promoter luciferase reporter, tunicamycin-induced, luminescence; inhibition, % at 10 µM; actives 45% (n = 2,100);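 active means mean of three repeat readings of reporter signal inhibition above a set limit, cut at about 70% in these data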;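 further: 0% = tunicamycin plus vehicle and 100% = wells lacking tunicamycin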
Active calls of the source: *.

`CCOC(=O)c1c(/N=C/c2c(O)n(-c3cccc(C)c3)c(=O)[nH]c2=O)sc2c1CCCC2` gave A1 inh 1.5, UPR XBP1 act 2.1, CHOP UPR activ 4.4, CHOP inh 97.5* and CHOP confirm 88.1*.
`C=C1C(=O)O[C@@H]2C[C@@H](C)[C@@H]3C=CC(=O)[C@@]3(C)[C@@H](O)[C@H]12` gave A1 inh 1.1, UPR XBP1 act -12.1, CHOP UPR activ -9.4, CHOP inh 107.4* and CHOP confirm 119.0*.
CCCC1=C(C(=O)OCC)C2(C(=O)Nc3ccc(C)cc32)C(C#N)=C(N)O1 (stereo not drawn) was read as A1 inh 0.8, UPR XBP1 act -1.2, CHOP UPR activ -2.7 and CHOP inh 41.5.
For C[C@@H]1O[C@H](C[N+](C)(C)C)C[C@H]1O the results were CHOP inh -0.4.
For O=C(COC(=O)c1ccc(O)cc1)Nc1ccc(Cl)cc1C(=O)c1ccccc1 the results were A1 inh -0.1, UPR XBP1 act 0.2, CHOP UPR activ -2.2, CHOP inh 102.2* and CHOP confirm 40.9.
`Nc1cc(Cl)c2nonc2c1[N+](=O)[O-]` gave A1 inh -1.7, CHOP inh 107.6* and CHOP confirm 120.9*.
CC(C)(C)c1cc([N+](=O)[O-])cc(C(C)(C)C)c1O was read as A1 inh 0.4, UPR XBP1 act 13.8, CHOP UPR activ 3.2 and CHOP inh 73.1*.
Screening C=CCn1c(O)c(C(CC)=Nc2ccc(N(CC)CC)cc2)c(=O)[nH]c1=O returned A1 inh 0.4, UPR XBP1 act -1.3, CHOP UPR activ 2.7, CHOP inh 102.7* and CHOP confirm 95.9*.
Screening O=C(COc1ccccc1)Nc1ccc(Cl)cc1C(=O)c1ccccc1 returned A1 inh 0.1, UPR XBP1 act -5.5, CHOP UPR activ 1.0, CHOP inh 96.4* and CHOP confirm 5.2.
Screening CCOC(=O)c1sc(N=Nc2c(O)[nH]c(=O)[nH]c2=O)c(C(=O)OCC)c1C returned A1 inh 0.1, UPR XBP1 act 13.9, CHOP UPR activ 2.5, CHOP inh 105.0* and CHOP confirm 106.0*.
`CCOC(=O)c1sc(/N=C/c2c(O)n(-c3ccccc3)c(=O)[nH]c2=O)c(C#N)c1C` gave A1 inh 0.1, UPR XBP1 act 2.5, CHOP UPR activ 0.2 and CHOP inh 26.6.
`CCOC(=O)CC1=C(C(=O)OCC)C2(C(=O)Nc3ccccc32)C(C#N)=C(N)O1` (stereo not drawn) gave A1 inh 6.5*, UPR XBP1 act -1.8, CHOP UPR activ 0.2 and CHOP inh 50.1.
Screening CN(C)C=C1C(=O)N(C2CCCCC2)C(=O)N(C2CCCCC2)C1=O returned A1 inh 0.8, UPR XBP1 act 4.5, CHOP UPR activ 2.6 and CHOP inh 77.0*.
CC(O)(CS(=O)(=O)c1cccc(C(F)(F)F)c1)C(=O)Nc1cccc(C(F)(F)F)c1 (stereo not drawn) was read as A1 inh 0.7, UPR XBP1 act -0.7, CHOP UPR activ -2.2 and CHOP inh 71.9*.
For CS(=O)(=O)N1CCN(C(=N)N[N+](=O)[O-])CC1 the results were A1 inh 0.5, UPR XBP1 act -1.3, CHOP UPR activ -0.7 and CHOP inh 7.2.
`CCCN(CCC)[C@@H]1CCc2c(F)ccc(O)c2C1` gave CHOP inh -15.2.
COc1nc2ccccc2nc1N1CCN(C)CC1 was read as A1 inh 1.3, UPR XBP1 act -2.4 and CHOP UPR activ 2.1.
For CN(CC(=O)Nc1ccccc1-c1ccccc1)C1CCCCC1 the results were A1 inh 1.0, UPR XBP1 act -3.8, CHOP UPR activ -1.7 and CHOP inh 82.9*.
`Cc1ccc(/C=C2\C(=O)NC(=S)N(c3ccccc3F)C2=O)s1` gave A1 inh 0.9 and CHOP inh 107.2*.
Screening C[C@H]1CCC/C=C/[C@@H]2C[C@H](O)C[C@H]2[C@H](O)/C=C/C(=O)O1 returned A1 inh 2.4, UPR XBP1 act 12.1 and CHOP UPR activ 115.1*.
For CCCCn1c(O)c(C(CC)=NC(C)c2ccccc2)c(=O)[nH]c1=O (stereo not drawn) the results were A1 inh -0.3, UPR XBP1 act 2.8, CHOP UPR activ -2.1 and CHOP inh 81.5*.
Screening CC(=O)OC[C@]12CCC(C)=C[C@H]1O[C@@H]1[C@H](O)[C@@H](OC(C)=O)[C@@]2(C)[C@]12CO2 returned A1 inh -0.3, UPR XBP1 act -6.4, CHOP UPR activ -6.2, CHOP inh 104.2* and CHOP confirm 123.2*.
Screening O=c1[nH]c(O)c(C=Nc2ccccc2Sc2ccccc2)c(=O)[nH]1 returned A1 inh 0.5, UPR XBP1 act 2.3, CHOP UPR activ 0.5, CHOP inh 100.5* and CHOP confirm -33.9.
Screening CN1C(=O)C(=Cc2ccc(SC3CCCCC3)o2)C(=O)N(C)C1=O returned A1 inh -0.7, UPR XBP1 act -2.3, CHOP UPR activ -1.0 and CHOP inh -5.0.
For COc1ccc(CN2C(=O)NC(=O)/C(=C\c3ccco3)C2=O)cc1 the results were A1 inh 0.0, UPR XBP1 act 4.0, CHOP UPR activ 0.2, CHOP inh 104.5* and CHOP confirm -28.9.
For CC(C)CCn1c(=O)c(C(=O)Nc2ccccc2S(N)(=O)=O)c(O)c2ccccc21 the results were A1 inh 0.2, UPR XBP1 act 6.1, CHOP UPR activ 17.2 and CHOP inh 92.1*.
CC(C)c1ccc(NC(=O)CCNC(=O)N2C[C@H]3C[C@@H](C2)c2cccc(=O)n2C3)cc1 was read as A1 inh 0.1, UPR XBP1 act -3.9 and CHOP UPR activ 2.0.
CCOC(=O)C(NC(=O)CC)(Nc1ccc(C(O)(C(=O)OCC)C(F)(F)F)cc1C)C(F)(F)F (stereo not drawn) was read as A1 inh -0.5, UPR XBP1 act -2.6, CHOP UPR activ -1.1 and CHOP inh -34.0.
`NCC#Cc1ccccc1` gave CHOP inh 5.3.
COC(=O)C(O)(c1ccc(NC(=S)NC(=O)c2ccc(Cl)cc2Cl)c(C)c1)C(F)(F)F (stereo not drawn) was read as A1 inh -0.1, UPR XBP1 act -0.4, CHOP UPR activ 0.0, CHOP inh 98.0* and CHOP confirm 106.4*.
CCCCn1c(O)c(C(CC)=Nc2ccc(OCC)cc2)c(=O)[nH]c1=O was read as A1 inh -0.3, UPR XBP1 act -2.3, CHOP UPR activ -1.6 and CHOP inh 90.5*.
Screening O=[N+]([O-])c1cccc(O)c1 returned A1 inh -0.1, UPR XBP1 act 1.8 and CHOP UPR activ 2.6.
`CCCCn1c(O)c(C(C)=NC(C)c2ccccc2)c(=O)[nH]c1=O` (stereo not drawn) gave A1 inh -0.6, UPR XBP1 act 4.6, CHOP UPR activ 0.3 and CHOP inh 26.5.
